Assays:
Homo sapiens [1] = species: Homo sapiens; assay: Selectivity ratio of Ki for JAK2 (unknown origin) to Ki for JAK1 (unknown origin)
Procedure, shortened: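 Biochemical JAK enzyme assay giving Ki, reported as the arithmetic mean of at least three separate determinations. Selectivity is taken as JAK2 Ki divided by JAK1 Ki.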

[2] = Half life in human liver microsomes; assay type: ADME, Microsome
Procedure, shortened: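 Half-life measured by incubation with in vitro preparations of human liver microsomes.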

[3] = Lipophilicity, log D of the compound at pH 7.2; assay type: physicochemical; settings: buffer
Procedure, shortened: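 Log D determined experimentally at pH 7.2.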

[4] = target: Tyrosine-protein kinase JAK2 (Homo sapiens, UniProt O60674); assay: Inhibition of JAK2 (unknown origin)
[5] = target: T1, Tyrosine-protein kinase JAK1 (Homo sapiens, UniProt P23458); assay: Inhibition of JAK1 (unknown origin)
Homo sapiens [6] = species: Homo sapiens; assay: Selectivity ratio of Ki for TYK2 (unknown origin) to Ki for JAK1 (unknown origin)
[7] = target: Non-receptor tyrosine-protein kinase TYK2 (Homo sapiens, UniProt P29597); assay: Inhibition of TYK2 (unknown origin)
Homo sapiens [8] = species: Homo sapiens; assay: Selectivity ratio of Ki for JAK3 (unknown origin) to Ki for JAK1 (unknown origin)
[9] = target: T2, Tyrosine-protein kinase JAK3 (Homo sapiens, UniProt P52333); assay: Inhibition of JAK3 (unknown origin)
T2 sequence (P52333 whole entry): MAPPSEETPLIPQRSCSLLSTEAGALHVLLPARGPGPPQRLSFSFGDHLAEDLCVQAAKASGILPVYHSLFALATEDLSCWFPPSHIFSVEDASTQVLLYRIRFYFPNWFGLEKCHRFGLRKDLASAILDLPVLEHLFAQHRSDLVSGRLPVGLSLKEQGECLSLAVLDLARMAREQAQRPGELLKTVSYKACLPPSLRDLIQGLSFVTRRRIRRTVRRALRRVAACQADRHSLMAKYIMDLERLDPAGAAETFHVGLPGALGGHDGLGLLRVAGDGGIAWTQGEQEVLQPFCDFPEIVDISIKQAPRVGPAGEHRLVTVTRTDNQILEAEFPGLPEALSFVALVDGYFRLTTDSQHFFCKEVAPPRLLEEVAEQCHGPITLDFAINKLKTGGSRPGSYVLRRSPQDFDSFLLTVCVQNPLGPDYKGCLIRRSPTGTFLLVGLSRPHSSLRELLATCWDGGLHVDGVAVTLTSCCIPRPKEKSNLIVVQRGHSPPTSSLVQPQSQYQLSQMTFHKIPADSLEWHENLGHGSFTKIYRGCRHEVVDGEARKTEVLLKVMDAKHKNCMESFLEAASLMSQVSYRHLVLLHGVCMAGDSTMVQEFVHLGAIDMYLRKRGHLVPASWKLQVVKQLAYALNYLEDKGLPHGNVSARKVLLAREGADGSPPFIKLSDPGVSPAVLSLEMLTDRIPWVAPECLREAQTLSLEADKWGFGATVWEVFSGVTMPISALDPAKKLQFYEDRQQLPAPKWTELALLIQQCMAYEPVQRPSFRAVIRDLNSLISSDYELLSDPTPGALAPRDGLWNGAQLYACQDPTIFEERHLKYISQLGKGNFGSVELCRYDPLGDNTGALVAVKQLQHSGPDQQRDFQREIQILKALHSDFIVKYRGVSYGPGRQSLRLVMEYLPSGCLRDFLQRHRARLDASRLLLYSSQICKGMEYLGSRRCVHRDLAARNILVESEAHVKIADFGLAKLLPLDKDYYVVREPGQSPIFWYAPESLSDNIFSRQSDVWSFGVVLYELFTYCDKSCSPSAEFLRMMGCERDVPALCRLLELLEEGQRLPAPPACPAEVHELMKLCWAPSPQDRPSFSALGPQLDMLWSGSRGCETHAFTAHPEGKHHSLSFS

[10] = AUC in Sprague-Dawley rat at 5 mg/kg, po; assay type: ADME, organism-based; design: dose 5 mg/kg, route oral; settings: plasma
Procedure, shortened: (§1)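 Rat pharmacokinetics given as mean profiles from three animals. Values normalized to 1 mg/kg iv and 5 mg/kg po. Clearance is plasma clearance after iv dosing.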

[11] = Clearance in Sprague-Dawley rat at 1 mg/kg, iv; assay type: ADME, organism-based; design: dose 1 mg/kg, route intravenous; settings: in vivo; procedure, shortened: as §1
[12] = Cmax in Sprague-Dawley rat at 5 mg/kg, po; assay type: ADME, organism-based; design: dose 5 mg/kg, route oral; settings: in vivo; procedure, shortened: as §1
[13] = Oral bioavailability in Sprague-Dawley rat at 5 mg/kg; assay type: ADME, organism-based; settings: in vivo; procedure, shortened: as §1
[14] = Dissociation constant, pKa of the compound; assay type: physicochemical
[15] = Apparent permeability from apical to basolateral side in MDCK cells; assay type: ADME, cell-based, Canis lupus familiaris; settings: dog
Procedure, shortened: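 MDCK cells grown in transwell culture. Apparent permeability measured in the apical-to-basolateral direction and reported as the arithmetic mean of at least two separate determinations.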

TF-1 = assay: Selectivity ratio of EC50 for JAK2-mediated STAT5 phosphorylation in EPO-induced human TF1 cells to EC50 for JAK1-mediated STAT3 phosphorylation in IL6-induced human TF1 cells; assay type: cell-based
[16] = target: T1, Tyrosine-protein kinase JAK1; assay: Inhibition of JAK1-mediated STAT3 phosphorylation in IL6-induced human TF1 cells; assay type: cell-based, TF-1
[17] = target: T3, Serine/threonine-protein kinase D1 (Homo sapiens) (UniProt Q15139); assay: Inhibition of protein kinase D1 (unknown origin) relative to control; settings: concentration not given here
T3 sequence (whole entry): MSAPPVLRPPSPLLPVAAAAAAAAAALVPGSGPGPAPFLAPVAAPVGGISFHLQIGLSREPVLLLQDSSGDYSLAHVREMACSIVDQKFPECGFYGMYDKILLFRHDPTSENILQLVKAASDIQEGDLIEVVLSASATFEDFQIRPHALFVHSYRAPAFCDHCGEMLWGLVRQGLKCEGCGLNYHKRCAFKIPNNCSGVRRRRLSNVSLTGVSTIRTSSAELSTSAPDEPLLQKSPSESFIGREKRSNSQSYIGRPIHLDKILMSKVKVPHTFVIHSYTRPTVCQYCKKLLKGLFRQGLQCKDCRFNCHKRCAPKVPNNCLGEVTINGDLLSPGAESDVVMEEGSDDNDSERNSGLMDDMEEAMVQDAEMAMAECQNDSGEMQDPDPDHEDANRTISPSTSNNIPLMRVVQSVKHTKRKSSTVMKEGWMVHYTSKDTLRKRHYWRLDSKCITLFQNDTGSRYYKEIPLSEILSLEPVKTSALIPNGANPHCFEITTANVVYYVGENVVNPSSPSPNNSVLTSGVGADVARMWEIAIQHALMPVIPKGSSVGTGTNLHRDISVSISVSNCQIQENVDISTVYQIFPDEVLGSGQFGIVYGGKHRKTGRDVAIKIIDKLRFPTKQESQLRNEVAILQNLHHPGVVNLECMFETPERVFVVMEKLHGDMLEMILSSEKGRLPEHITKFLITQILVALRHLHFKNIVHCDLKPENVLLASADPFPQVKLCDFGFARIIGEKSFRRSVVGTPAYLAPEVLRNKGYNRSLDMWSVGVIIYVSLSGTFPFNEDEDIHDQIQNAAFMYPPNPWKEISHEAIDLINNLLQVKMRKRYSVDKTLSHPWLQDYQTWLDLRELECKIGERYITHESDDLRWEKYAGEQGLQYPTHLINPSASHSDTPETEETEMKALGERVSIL
Procedure, shortened: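 Kinase selectivity panel of 50 non-JAK kinases. […] Percent inhibition scored, and enzymes inhibited by more than 40% were counted.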

T1 sequence (P23458 whole entry): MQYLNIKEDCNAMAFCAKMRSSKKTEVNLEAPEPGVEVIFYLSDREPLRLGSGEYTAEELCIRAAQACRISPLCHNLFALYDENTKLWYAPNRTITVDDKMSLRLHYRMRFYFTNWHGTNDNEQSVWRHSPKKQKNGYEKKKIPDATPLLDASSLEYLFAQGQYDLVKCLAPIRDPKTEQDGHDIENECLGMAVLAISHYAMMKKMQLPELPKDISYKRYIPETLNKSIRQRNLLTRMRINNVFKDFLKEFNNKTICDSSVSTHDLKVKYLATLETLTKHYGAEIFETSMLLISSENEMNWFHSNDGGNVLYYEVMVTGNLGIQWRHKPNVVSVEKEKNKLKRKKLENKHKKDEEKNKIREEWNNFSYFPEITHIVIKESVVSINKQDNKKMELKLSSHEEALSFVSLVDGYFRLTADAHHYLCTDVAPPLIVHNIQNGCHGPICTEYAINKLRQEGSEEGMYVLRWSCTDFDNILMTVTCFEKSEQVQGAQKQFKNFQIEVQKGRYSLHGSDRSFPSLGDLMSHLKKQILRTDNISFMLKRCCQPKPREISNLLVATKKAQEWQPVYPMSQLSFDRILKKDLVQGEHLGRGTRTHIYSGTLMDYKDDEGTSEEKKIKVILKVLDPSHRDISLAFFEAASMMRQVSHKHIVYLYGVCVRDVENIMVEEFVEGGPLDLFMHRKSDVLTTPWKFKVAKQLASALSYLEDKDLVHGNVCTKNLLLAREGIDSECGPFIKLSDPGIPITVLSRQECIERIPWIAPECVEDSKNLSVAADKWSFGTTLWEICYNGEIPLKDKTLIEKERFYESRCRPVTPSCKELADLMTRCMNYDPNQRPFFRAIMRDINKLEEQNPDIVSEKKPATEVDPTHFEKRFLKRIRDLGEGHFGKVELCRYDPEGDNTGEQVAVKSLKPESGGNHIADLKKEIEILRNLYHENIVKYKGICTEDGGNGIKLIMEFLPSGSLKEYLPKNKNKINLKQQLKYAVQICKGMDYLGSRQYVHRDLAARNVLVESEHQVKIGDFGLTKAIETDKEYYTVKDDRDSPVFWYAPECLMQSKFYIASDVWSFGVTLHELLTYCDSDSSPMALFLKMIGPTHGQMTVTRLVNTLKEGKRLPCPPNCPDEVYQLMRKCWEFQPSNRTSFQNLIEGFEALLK
Sequence of Tyrosine-protein kinase JAK2 (O60674 whole entry): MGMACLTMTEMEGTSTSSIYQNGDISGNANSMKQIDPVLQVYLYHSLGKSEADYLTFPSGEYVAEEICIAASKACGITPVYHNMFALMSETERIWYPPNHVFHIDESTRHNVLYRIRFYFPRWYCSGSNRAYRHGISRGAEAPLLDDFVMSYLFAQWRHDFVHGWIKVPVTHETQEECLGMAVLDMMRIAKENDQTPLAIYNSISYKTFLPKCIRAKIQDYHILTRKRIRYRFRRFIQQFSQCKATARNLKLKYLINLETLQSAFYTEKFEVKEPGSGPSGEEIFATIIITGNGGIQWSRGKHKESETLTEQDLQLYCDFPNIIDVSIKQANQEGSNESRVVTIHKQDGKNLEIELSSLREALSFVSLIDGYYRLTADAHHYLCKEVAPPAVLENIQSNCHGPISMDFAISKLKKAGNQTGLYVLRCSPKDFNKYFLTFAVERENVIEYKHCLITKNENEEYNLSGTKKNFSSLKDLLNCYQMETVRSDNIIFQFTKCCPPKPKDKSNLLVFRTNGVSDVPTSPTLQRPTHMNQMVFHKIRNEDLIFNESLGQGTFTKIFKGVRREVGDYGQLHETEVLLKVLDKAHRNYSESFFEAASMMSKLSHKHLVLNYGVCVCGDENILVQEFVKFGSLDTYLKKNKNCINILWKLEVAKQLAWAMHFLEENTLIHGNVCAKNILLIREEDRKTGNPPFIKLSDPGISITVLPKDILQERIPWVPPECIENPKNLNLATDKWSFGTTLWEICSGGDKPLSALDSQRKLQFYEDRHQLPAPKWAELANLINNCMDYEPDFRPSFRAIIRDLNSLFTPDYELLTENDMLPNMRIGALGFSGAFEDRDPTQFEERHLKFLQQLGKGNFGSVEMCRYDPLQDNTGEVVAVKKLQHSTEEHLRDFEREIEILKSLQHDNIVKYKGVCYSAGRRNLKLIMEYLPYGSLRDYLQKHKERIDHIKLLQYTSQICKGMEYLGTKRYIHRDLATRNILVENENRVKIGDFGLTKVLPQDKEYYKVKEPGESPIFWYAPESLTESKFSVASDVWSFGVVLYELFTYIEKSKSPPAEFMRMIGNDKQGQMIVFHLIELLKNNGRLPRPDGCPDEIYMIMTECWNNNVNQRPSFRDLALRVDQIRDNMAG
Sequence of Non-receptor tyrosine-protein kinase TYK2 (P29597 whole entry): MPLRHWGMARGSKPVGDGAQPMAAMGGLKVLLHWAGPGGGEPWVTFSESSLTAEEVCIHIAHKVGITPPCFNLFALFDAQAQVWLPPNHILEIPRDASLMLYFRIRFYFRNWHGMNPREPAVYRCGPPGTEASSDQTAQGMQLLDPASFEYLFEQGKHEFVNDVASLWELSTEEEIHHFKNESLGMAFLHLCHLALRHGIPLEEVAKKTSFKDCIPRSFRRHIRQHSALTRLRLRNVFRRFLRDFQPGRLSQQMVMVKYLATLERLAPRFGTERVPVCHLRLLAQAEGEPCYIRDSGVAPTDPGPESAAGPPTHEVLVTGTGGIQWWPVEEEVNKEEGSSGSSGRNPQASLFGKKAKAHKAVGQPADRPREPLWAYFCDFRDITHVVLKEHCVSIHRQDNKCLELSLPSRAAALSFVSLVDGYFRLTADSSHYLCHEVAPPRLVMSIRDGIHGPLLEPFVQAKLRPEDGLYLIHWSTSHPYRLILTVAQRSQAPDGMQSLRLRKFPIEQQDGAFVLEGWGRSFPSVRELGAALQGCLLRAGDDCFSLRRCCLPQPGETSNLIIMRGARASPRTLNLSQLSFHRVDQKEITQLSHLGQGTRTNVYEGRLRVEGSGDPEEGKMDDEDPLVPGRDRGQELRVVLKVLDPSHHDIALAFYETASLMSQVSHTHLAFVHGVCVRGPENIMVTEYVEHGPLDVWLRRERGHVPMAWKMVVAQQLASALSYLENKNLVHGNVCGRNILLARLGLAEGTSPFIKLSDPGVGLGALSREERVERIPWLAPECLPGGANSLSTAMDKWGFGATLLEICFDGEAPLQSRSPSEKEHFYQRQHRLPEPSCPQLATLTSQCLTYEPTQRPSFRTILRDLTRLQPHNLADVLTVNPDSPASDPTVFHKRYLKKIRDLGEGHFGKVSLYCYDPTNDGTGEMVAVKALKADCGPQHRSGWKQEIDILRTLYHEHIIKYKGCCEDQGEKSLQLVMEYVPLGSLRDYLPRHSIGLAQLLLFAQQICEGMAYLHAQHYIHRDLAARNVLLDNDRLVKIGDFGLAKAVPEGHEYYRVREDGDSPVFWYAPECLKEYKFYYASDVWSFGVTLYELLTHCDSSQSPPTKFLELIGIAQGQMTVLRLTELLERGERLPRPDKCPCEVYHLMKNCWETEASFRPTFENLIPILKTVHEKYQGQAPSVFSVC

Row | Ratio Ki (Homo sapiens [1]) | half-life [2] [h] | logD [3] | Ki [4] [nM] | Ki [5] [nM] | Ratio Ki (Homo sapiens [6]) | Ki [7] [nM] | Ratio Ki (Homo sapiens [8]) | Ki [9] [nM] | AUC [10] [µM·h] | clearance [11] [mL/min/kg] | Cmax [12] [nM] | bioavailability [13] [%] | pKa [14] | Papp A→B [15] [×10⁻⁶ cm/s] | EC50 [16] [nM] | inhibition [17] [%] | SMILES | Ratio EC50 (TF-1)
1 | 3.3 | 1 | 3.58 | 401 | 120 | – | – | – | – | – | – | – | – | – | – | – | – | CC(C)(C)OC(=O)N[C@H]1CC[C@H](n2nnc3cnc4[nH]ccc4c32)CC1 | –
2 | 2.7 | 15 | 0.77 | 57 | 21 | – | – | – | – | – | – | – | – | – | – | – | – | F[C@@H]1CNCC[C@H]1n1nnc2cnc3[nH]ccc3c21 (racemic) | –
3 | – | 1.2 | 1.76 | – | – | – | – | – | – | – | – | – | – | – | – | – | – | O[C@H]1CC[C@H](n2nnc3cnc4[nH]ccc4c32)CC1 | –
4 | – | – | 0.6 | 3.8 | – | > 10 | 20 | > 10 | 24 | 1 | 110 | 400 | 41 | 1.96 | 3.7 | 114 | – | N#CCC(=O)N1CCC[C@@H](n2nnc3cnc4[nH]ccc4c32)C1 | 6.8
5 | – | 2.3 | 1.05 | – | – | – | – | – | 122 | 1.4 | 88 | 900 | 44 | – | 7.2 | – | 44 | N#CCCN[C@H]1CC[C@H](n2nnc3cnc4[nH]ccc4c32)CC1 | –
6 | 3.1 | 4.8 | 1.92 | 487 | 156 | – | – | – | – | – | – | – | – | – | – | – | – | CC1(n2nnc3cnc4[nH]ccc4c32)CCN(CCC#N)CC1 | –
7 | 2.3 | – | 0.27 | 446 | 198 | – | – | – | – | – | – | – | – | – | – | – | – | F[C@H]1CNCC[C@H]1n1nnc2cnc3[nH]ccc3c21 (racemic) | –
8 | 1.7 | 0.7 | 2.03 | 28 | 16 | – | – | – | – | – | – | – | – | – | – | 414 | – | c1cncc(CN2CCC(n3nnc4cnc5[nH]ccc5c43)CC2)c1 | 2.7
9 | 1.7 | 1.3 | – | 1230 | 745 | – | – | – | – | – | – | – | – | – | – | – | – | c1cc2c(ncc3nnn(CC4CCNCC4)c32)[nH]1 | –
10 | 6.7 | 32 | 1.5 | 53 | 7.9 | > 10 | 234 | > 10 | 369 | 1 | 211 | 700 | 82 | – | 14 | 220 | – | CC1(n2nnc3cnc4[nH]ccc4c32)CCN(S(C)(=O)=O)CC1 | 15
11 | – | – | – | – | – | – | – | – | – | – | – | – | – | 4.34 | 0.3 | – | – | N#CCC(=O)N1CCC[C@@H](n2cnc3cnc4[nH]ccc4c32)C1 | –
12 | 4.2 | 0.9 | 3.53 | 10 | 2.4 | – | – | – | – | – | – | – | – | – | – | 127 | – | CC(C)(C)OC(=O)N[C@@H]1CC[C@@H](n2nnc3cnc4[nH]ccc4c32)C1 | 4.3
13 | 3.6 | 3.7 | 2.7 | 17 | 4.7 | – | – | – | – | – | – | – | – | – | – | 350 | – | CC(C)CC(=O)N[C@H]1CC[C@H](n2nnc3cnc4[nH]ccc4c32)CC1 | 5
14 | 2 | 0.5 | – | 15 | 8.5 | – | – | – | – | – | – | – | – | – | – | 121 | – | c1ccc(CN2CCC(n3nnc4cnc5[nH]ccc5c43)CC2)cc1 | 3.4
15 | 1.9 | 1.7 | 1.05 | 12 | 6.2 | – | – | – | – | 18 | 16 | 4600 | > 100 | – | 13 | 249 | – | CS(=O)(=O)N1CCC(n2nnc3cnc4[nH]ccc4c32)CC1 | 4.8
16 | 1.6 | 0.2 | – | – | 25 | – | – | – | – | – | – | – | – | – | – | – | – | c1ccc(CN2CCC[C@@H](n3nnc4cnc5[nH]ccc5c43)C2)cc1 | –
17 | 5.9 | 1.1 | – | 721 | 121 | – | – | – | – | – | – | – | – | – | – | – | – | CN1CCC[C@H]1C(=O)N1CCC(n2nnc3cnc4[nH]ccc4c32)CC1 | –
18 | – | 5.8 | 1.36 | – | > 3760 | – | – | – | – | – | – | – | – | – | – | – | – | N#CCCO[C@H]1CC[C@H](n2nnc3cnc4[nH]ccc4c32)CC1 | –
19 | – | 1.1 | -0.24 | – | – | – | – | – | – | – | – | – | – | – | – | – | – | N[C@H]1CC[C@H](n2nnc3cnc4[nH]ccc4c32)CC1 | –
20 | 2.3 | 4.8 | 2.08 | 27 | 12 | – | – | – | – | – | – | – | – | – | – | 433 | – | COC(=O)N[C@H]1CC[C@H](n2nnc3cnc4[nH]ccc4c32)CC1 | 4
21 | 2.8 | 4.3 | 1.98 | 33 | 12 | – | – | – | – | – | – | – | – | – | – | 395 | – | COC(=O)N[C@@H]1CC[C@@H](n2nnc3cnc4[nH]ccc4c32)C1 (racemic) | 6.8
22 | 3.2 | – | -0.35 | 669 | 210 | – | – | – | – | – | – | – | – | – | – | – | – | c1cc2c(ncc3nnn(C4CCNCC4)c32)[nH]1 | –
23 | 1.8 | 1.9 | 1.12 | 3.7 | 2.1 | – | – | – | – | 1.8 | 44 | 4900 | 28 | – | 17 | 138 | – | N#CCCN1CCC(n2nnc3cnc4[nH]ccc4c32)CC1 | 4.6
